# Assay outcomes from PubChem BioAssay.
# mABHD4 FP: ABHD4 inhibitors, primary screen, biochemical, fluorescence polarization, mouse; AID 720543, 2013; (Lyso)-N-acylphosphatidylethanolamine lipase (Mus musculus), Q8VD66; hit rate 0.54% among 370,000; purified mABHD4, FP-Rh probe fluorescence polarization; inhibition, % at 8.92 µM;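 active = inhibition exceeding the mean over every tested compound plus 3 SD, cut at about 30% in these data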
#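 Material: mouse ABHD4 enzyme, wild type; Benchmarks: S159A mutant high control, sample median low control; Buffer or medium: HEPES pH 7.0, NaCl, Pluronic buffer; Signal: fluorescence polarization; Read-out: percent inhibition of probe binding, normalized to plate controls; Timing: pre-incubation 45 min, probe exposure 60 min, at 25 °C; Dosing: 8.92 µM, single dose.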
# HTRA1 inh: HTRA1 serine protease inhibitors, primary screen, biochemical, fluorescence polarization, HTS. inhibition, % at 5.96 µM. AID 504803, 2011. recombinant HTRA1, FP-rhodamine activity-based probe. hit rate 0.5% among 340,000; in the data active = inhibition above about 36%
# PRMT1 inh: PRMT1 methyltransferase inhibitors, primary screen, biochemical, fluorescence polarization | recombinant PRMT1, activity-based probe fluorescence polarization | inhibition, % at 2.79 µM | hit rate 1.3% among 370,000;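 active = inhibition above about 21% made by adding two undisclosed values, limit read from the data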
# GASC-1 inh: inhibitors of GASC-1 histone demethylase, primary screen, biochemical, fluorescence, DELFIA europium; Lysine-specific demethylase 4C (Homo sapiens), Q9H3R0; GST-JMJD2C(1-420) H3K9me3 demethylation; inhibition, % at 2.35 µM; hit rate 0.069% among 330,000; AID 2099, 2009;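 active = more than half of a compound's replicate wells show inhibition beyond 50%, single wells judged on their own value; inconclusive = some, but no more than half, of replicates pass 50% inhibition; inactive = no replicate passes 50% inhibition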;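 also: signal counts dimethyl H3K9 product captured on neutravidin plate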
# SIAE primary: human SIAE inhibitors, primary screen, biochemical, fluorescence polarization, FP-Rh probe, 1536-well HTS. Sialate O-acetylesterase (Homo sapiens), Q9HAT2. SIAE FP-Rh probe binding. inhibition, % at 9.66 µM. hit rate 0.69% among 370,000. AID 1053197, 2014;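 active = inhibition above a cutoff: mean of compounds within the control limits plus 3 SD of those, cut at about 17% in these data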
# Target sequence (Q9HAT2 whole entry, looked up): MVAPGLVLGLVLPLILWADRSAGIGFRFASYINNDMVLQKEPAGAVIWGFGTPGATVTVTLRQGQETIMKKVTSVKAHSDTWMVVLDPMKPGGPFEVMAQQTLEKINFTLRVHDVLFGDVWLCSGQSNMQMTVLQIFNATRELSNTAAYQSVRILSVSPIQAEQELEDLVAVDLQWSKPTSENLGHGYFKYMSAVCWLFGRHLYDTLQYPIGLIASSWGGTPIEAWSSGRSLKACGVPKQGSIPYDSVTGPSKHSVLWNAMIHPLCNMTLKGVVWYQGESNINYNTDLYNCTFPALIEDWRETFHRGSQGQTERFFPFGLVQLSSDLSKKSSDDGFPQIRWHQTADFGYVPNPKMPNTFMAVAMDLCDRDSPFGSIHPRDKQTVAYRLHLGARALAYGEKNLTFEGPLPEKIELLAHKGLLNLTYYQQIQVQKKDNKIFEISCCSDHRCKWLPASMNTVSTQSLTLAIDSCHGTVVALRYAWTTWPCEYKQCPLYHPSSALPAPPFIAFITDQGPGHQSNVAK
# SIAE inh conf: human SIAE inhibitors, retest, confirmation, biochemical, fluorescence polarization, FP-Rh probe, triplicate | shares compounds with SIAE primary | SIAE FP-Rh activity-based probe | inhibition, % at 9.66 µM | hit rate 13% among 2,300;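 active = mean inhibition of the replicates above the hit cutoff set in the primary screen, cut at about 17% in these data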;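 also: inhibitors lower polarization as more probe stays unbound to SIAE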
# Hits are given with their value; . = inactive; ? = inconclusive; / = not tested or not shown. Compounds with a hit are over-represented: about 2.4% of the library has one in this group of screens.
SMILES,mABHD4 FP,HTRA1 inh,PRMT1 inh,GASC-1 inh,SIAE primary,SIAE inh conf
CCOC(=O)c1c(C)[nH]c(C(=O)COC(=O)c2cnccn2)c1C,.,.,.,.,20.1,.
COc1ccc([N+](=O)[O-])c(S(=O)(=O)c2ccc(Cl)cc2)n1,.,.,.,.,.,/
CCCCCCCCN1CN2Cc3cc(OC)ccc3C2CS1(=O)=O (stereo unspecified),.,/,.,/,.,/
COc1ccc(NC(=O)CN2C(=O)C(C)Oc3ccccc32)cc1 (stereo unspecified),.,.,.,.,.,/
O=C1c2c(-c3ccc(Br)cc3)noc2CCN1Cc1cn(-c2ccccc2)nn1,.,/,.,/,.,/
CCOC(=O)N1CCN(S(=O)(=O)c2ccc(C)c(C(=O)NC3CCCCC3)c2)CC1,.,.,.,.,19.4,.
CC(C)=CCc1c2c(c3occ(-c4ccc(O)cc4)c(=O)c3c1O)C=CC(C)(C)O2,.,.,.,.,.,/
CN(c1cccnc1)c1ccc(NC(=O)Cc2c[nH]c3ccccc23)cc1-c1ccc(F)c(F)c1,.,/,.,/,.,/
COc1ccccc1NC(=O)OC[C@@H]1CSCCS(=O)(=O)N1,.,/,.,/,.,/
COc1ccccc1C(=O)N1CCN(C(=O)[C@H]2O[C@@H](n3cnc(C(N)=O)n3)[C@H](O)[C@@H]2O)CC1,.,/,.,/,19.0,.
Cc1cccc(NC(=O)CN2CCN(C(=O)C(C)Oc3ccc(C#N)cc3)CC2)c1C (stereo unspecified),.,.,.,.,20.1,.
COc1ccc(CN2C[C@@]3(O)CC[C@@H](O)[C@@H](OC)[C@@H]3[C@@]2(C)[C@H](O)CC=C(C)C)cc1,.,/,.,/,.,/
C=CCn1c(SCC(=O)Nc2ccccc2-c2ccccc2)nnc1-c1ccc(Cl)cc1,.,/,.,/,.,/
COc1ccc(C(CC(=O)O)NC(=O)COc2ccc(C)cc2)cc1OC (stereo unspecified),.,.,.,.,19,.
Cc1cccc(NC(=S)N/N=C2\CC(C)(C)Oc3ccc(O)cc32)c1,.,.,.,.,41,.
CC(C)OC(=O)CSc1nnc(-c2ccccn2)n1C,.,.,.,.,18,.
CCN(CC)c1ccc(/C=N/NC(=O)c2nnn(-c3nonc3N)c2C(C)C)c(O)c1,.,.,.,.,17.2,.
O=C(COC(=O)C1CCCN1C(=O)c1cccs1)c1ccccc1 (stereo unspecified),.,.,.,.,17,.
CCn1cc(C(=O)OC)c(=O)c2cc(S(=O)(=O)N(C)C3CCCCC3)ccc21,.,.,.,.,.,/
CCc1cc(/C(Cc2ccccn2)=N\O)c(O)cc1O,.,.,.,.,19,22
COC(=O)c1cc(C(=O)Nc2nnc(CC(C)C)s2)cc([N+](=O)[O-])c1,.,.,.,.,.,/
COc1ccc(-c2cc(-c3nnc(SCC(=O)Nc4nccs4)n3N)[nH]n2)cc1,.,/,.,/,.,/
C(=N\Nc1nc(N2CCCCC2)nc(N2CCCCC2)n1)/c1c[nH]c2ccccc12,.,.,.,.,.,/
N#CCC[C@@H]1CC[C@]2(CCCN(Cc3ccc(Br)cc3)C2)O1,.,/,.,/,.,/
Nn1c(SCc2ccc([N+](=O)[O-])cc2)nnc1-c1n[nH]c2c1CCC2,.,/,.,/,.,/
SMILES,mABHD4 FP,HTRA1 inh,PRMT1 inh,GASC-1 inh,SIAE primary,SIAE inh conf
Cc1ccc(NC2=CC(=O)CC(C)(C)C2)cc1Cl,.,.,.,.,20,.
CN(Cc1ccccc1Br)C(=O)CN1C(=O)NC2(CCCCCC2)C1=O,.,.,.,.,19,.
CC(=O)Nc1cnc(-c2cccc(C(=O)N3CCOCC3)c2)cn1,.,/,.,/,.,/
Cc1ncc(CO)c(/C=N/NC(=S)Nc2ccc(C(C)C)cc2)c1O,.,.,.,.,17.5,.
O=C(Cc1ccccc1)NNC(=S)NC(=O)c1cccnc1,.,/,.,.,17.3,.
CN1C(=O)C(=O)N(CC(=O)Nc2ccccc2OC(F)F)C1=O,.,.,.,.,.,/
Cn1cc(/C=N\NC(=O)C2COc3ccccc3O2)c2ccccc21 (stereo unspecified),.,/,.,.,20,.
Cc1ccc(N=C(NO)c2nonc2N)cc1,.,.,.,.,41,.
COc1cccc(NC(=S)N/N=C2\CC(C)(C)Oc3ccc(O)cc32)c1,.,.,.,.,36,21
Cc1c[nH]c2cccc(-c3cccc4ccccc34)c12,.,/,.,/,.,/
O=C(CSc1nnc(-c2cnccn2)n1-c1ccccc1)c1ccccc1Br,.,/,.,/,.,/
NC1=NC(=O)C(=Cc2ccccc2)S1,.,.,.,/,.,/
COc1ccc(NCC(=O)N/N=C(\C)c2cc3ccccc3o2)cc1,.,.,.,.,18.4,.
Cc1ccc(NC(=O)CN2C(=O)NC3(CCCCC3C)C2=O)cc1S(=O)(=O)N1CCOCC1 (stereo unspecified),.,.,.,/,.,/
CCCS(=O)(=O)NC(=O)C1(C)CCN(C(=O)CSc2ccccc2)C1 (stereo unspecified),.,/,.,/,20,.
CCCCN1CCN(C(=O)C2CCCN(C(=O)c3ccc4c(c3)NC(=O)CS4)C2)CC1 (stereo unspecified),.,/,.,/,.,/
CCOC(=O)C1CCCN(C2CC(=O)N(c3ccc(N4C(=O)CC(N5CCCC(C(=O)OCC)C5)C4=O)cc3)C2=O)C1 (stereo unspecified),.,.,.,.,.,/
COc1ccc(C(=O)Nc2nc3ccccc3[nH]2)cc1OC,.,.,.,.,.,/
NC(=O)c1ncn([C@@H]2O[C@H](C(=O)N[C@H](Cc3c[nH]c4ccccc34)C(=O)N3CCN(C(=O)N4CCOCC4)CC3)[C@@H](O)[C@H]2O)n1,.,/,.,/,52,33
C=CCNC(=O)CSc1nc2c(c(=O)[nH]1)CCCC2,.,/,.,/,.,/
S=C(NCCCc1cnc[nH]1)NCCCN(Cc1ccc(Cl)cc1)c1ccc(Br)cn1,.,/,.,/,17,27
CCc1cc(/C(Cc2ccc3ccccc3n2)=N\O)c(O)cc1O,.,.,.,.,61,40
COCc1nnc(NC(=O)C23CC4CC(CC(C4)C2)C3)s1,.,.,.,/,18,.
CN(C)c1ccc(CNc2nc3cc(-c4ccc(F)cc4)sc3c(=O)n2C)cc1,.,/,.,/,17.4,.
Cc1ccc2nc(NC(=O)CCCc3nc4ccccc4s3)sc2c1,.,.,.,.,.,/
Cc1ccc(S(=O)(=O)NCCCNS(C)(=O)=O)cc1,.,.,.,.,.,/
CCCN(CCC)Cc1c(C(=O)N/N=C/c2ccco2)nnn1-c1nonc1N,.,.,.,.,17.2,.
COc1ccc2nc(SCc3cnc(C)nc3N)[nH]c2c1,.,.,.,.,19.1,.
NC(=S)N/N=C/c1ccc(-c2cccc([N+](=O)[O-])c2)o1,.,.,.,.,.,/
Cc1cc[n+](-c2[nH]c(=O)sc2/C=N/N=C(\[O-])CCn2c3ccccc3c3ccccc32)cc1,.,/,.,.,24,.
